Data from ChEMBL document CHEMBL1123045, “Synthesis of high specific activity [75Br]- and [77Br]bromperidol and tissue distribution studies in the rat” (J Med Chem, 1985).

Tests used:
Rattus norvegicus [1] = assay: Distribution in rat pancreas 30 min after intravenous administration, injected dose/gm; type: ADME, organism-based; settings: in vivo, 0.5 h
Summary of the method: (§1)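 Female Sprague-Dawley rats (300-320 g) under light ether anesthesia received a single injection of [77Br]-labeled tracer (50-100 µCi in 0.1 mL 0.9% NaCl, pH 3) into the femoral vein. Groups of five were decapitated at set times after a cardiac-puncture blood sample. Organs were dissected, blotted and weighed, and counted in a NaI(Tl) well γ-counter. Values are %ID/g against an injectate standard, mean ± SD (n=5).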

Rattus norvegicus [2] = assay: Distribution in rat liver 2 hr after intravenous administration, injected dose/gm; type: ADME, organism-based; settings: in vivo
Summary of the method: (§2)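 [77Br]Bromperidol at high specific activity (50-100 µCi in 0.1 mL 0.9% NaCl, pH 3) given into the femoral vein of 300-320-g female Sprague-Dawley rats under light ether anesthesia. At each time point, groups of five were decapitated after cardiac-puncture blood sampling. Organs were dissected, blotted, weighed and gamma-counted against an injectate standard. Values are % injected dose/g, mean ± SD, n=5.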

Rattus norvegicus [3] = assay: Distribution in rat fat 5 min after intravenous administration, injected dose/gm; type: ADME, organism-based, Adipose tissue; settings: in vivo; summary of the method: as §2
Rattus norvegicus [4] = assay: Distribution in rat heart 15 min after intravenous administration, injected dose/gm; type: ADME, organism-based; settings: in vivo, 0.25 h; summary of the method: as §2
Rattus norvegicus [5] = assay: Distribution in rat uterus 8 hr after intravenous administration, injected dose/gm; type: ADME, organism-based; settings: in vivo; summary of the method: as §1
Rattus norvegicus [6] = assay: Distribution in blood of rat, 2 hr after intravenous administration, injected dose/gm; type: ADME, organism-based; settings: in vivo; summary of the method: as §2
Rattus norvegicus [7] = assay: Distribution in rat lungs 1 hr after intravenous administration, injected dose/gm; type: ADME, organism-based, Lung; settings: in vivo; summary of the method: as §1
Rattus norvegicus [8] = assay: Distribution in rat kidney, 15 min after intravenous administration, injected dose/gm; type: ADME, organism-based; settings: in vivo, 0.25 h; summary of the method: as §2
Rattus norvegicus [9] = assay: Distribution in rat pancreas 5 min after intravenous administration, injected dose/gm; type: ADME, organism-based; settings: in vivo; summary of the method: as §1
Rattus norvegicus [10] = assay: Distribution in rat skin 5 min after intravenous administration, injected dose/gm; type: ADME, organism-based; settings: in vivo; summary of the method: as §1
Rattus norvegicus [11] = assay: Distribution in blood of rat, 4 hr after intravenous administration, injected dose/gm; type: ADME, organism-based; settings: in vivo; summary of the method: as §2
Rattus norvegicus [12] = assay: Distribution in blood of rat 5 min after intravenous administration, injected dose/gm; type: ADME, organism-based; settings: in vivo; summary of the method: as §2
Rattus norvegicus [13] = assay: Distribution in rat muscle 2 hr after intravenous administration, injected dose/gm; type: ADME, organism-based, Muscle tissue; settings: in vivo; summary of the method: as §1
Rattus norvegicus [14] = assay: Distribution in rat lungs 30 min after intravenous administration, injected dose/gm; type: ADME, organism-based, Lung; settings: in vivo, 0.5 h; summary of the method: as §1
Rattus norvegicus [15] = assay: Distribution in rat spleen 30 min after intravenous administration, injected dose/gm; type: ADME, organism-based; settings: in vivo, 0.5 h; summary of the method: as §1
Rattus norvegicus [16] = assay: Distribution in rat spleen 6 hr after intravenous administration, injected dose/gm; type: ADME, organism-based; settings: in vivo; summary of the method: as §1
Rattus norvegicus [17] = assay: Distribution in blood of rat, 8 hr after intravenous administration, injected dose/gm; type: ADME, organism-based; settings: in vivo; summary of the method: as §2
Rattus norvegicus [18] = assay: Distribution in rat spleen 5 min after intravenous administration, injected dose/gm; type: ADME, organism-based; settings: in vivo; summary of the method: as §1
Rattus norvegicus [19] = assay: Distribution in rat intestine 4 hr after intravenous administration, injected dose/gm; type: ADME, organism-based; settings: in vivo; summary of the method: as §2
Rattus norvegicus [20] = assay: Distribution in rat spleen 4 hr after intravenous administration, injected dose/gm; type: ADME, organism-based; settings: in vivo; summary of the method: as §1
Rattus norvegicus [21] = assay: Distribution in blood of rat, 6 hr after intravenous administration, injected dose/gm; type: ADME, organism-based; settings: in vivo; summary of the method: as §2
Rattus norvegicus [22] = assay: Distribution in rat fat 8 hr after intravenous administration, injected dose/gm; type: ADME, organism-based, Adipose tissue; settings: in vivo; summary of the method: as §2
Rattus norvegicus [23] = assay: Distribution in blood of rat, 1 hr after intravenous administration, injected dose/gm; type: ADME, organism-based; settings: in vivo; summary of the method: as §2
Rattus norvegicus [24] = assay: Distribution in rat fat 2 hr after intravenous administration, injected dose/gm; type: ADME, organism-based, Adipose tissue; settings: in vivo; summary of the method: as §2
Rattus norvegicus [25] = assay: Distribution in rat muscle 6 hr after intravenous administration, injected dose/gm; type: ADME, organism-based, Muscle tissue; settings: in vivo; summary of the method: as §1
Rattus norvegicus [26] = assay: Distribution in rat lungs 2 hr after intravenous administration, injected dose/gm; type: ADME, organism-based, Lung; settings: in vivo; summary of the method: as §1
Rattus norvegicus [27] = assay: Distribution in rat kidney, 1 hr after intravenous administration, injected dose/gm; type: ADME, organism-based; settings: in vivo; summary of the method: as §2
Rattus norvegicus [28] = assay: Distribution in rat lungs 4 hr after intravenous administration, injected dose/gm; type: ADME, organism-based, Lung; settings: in vivo; summary of the method: as §1
Rattus norvegicus [29] = assay: Distribution in rat muscle 4 hr after intravenous administration, injected dose/gm; type: ADME, organism-based, Muscle tissue; settings: in vivo; summary of the method: as §1
Rattus norvegicus [30] = assay: Distribution in rat uterus 5 min after intravenous administration, injected dose/gm; type: ADME, organism-based; settings: in vivo; summary of the method: as §1
Rattus norvegicus [31] = assay: Distribution in rat liver 30 min after intravenous administration, injected dose/gm; type: ADME, organism-based; settings: in vivo, 0.5 h; summary of the method: as §1
Rattus norvegicus [32] = assay: Distribution in rat kidney, 30 min after intravenous administration, injected dose/gm; type: ADME, organism-based; settings: in vivo, 0.5 h; summary of the method: as §2
Rattus norvegicus [33] = assay: Distribution in rat liver 15 min after intravenous administration, injected dose/gm; type: ADME, organism-based; settings: in vivo, 0.25 h; summary of the method: as §2
Rattus norvegicus [34] = assay: Distribution in rat lungs 6 hr after intravenous administration, injected dose/gm; type: ADME, organism-based, Lung; settings: in vivo; summary of the method: as §1
Rattus norvegicus [35] = assay: Distribution in rat fat 4 hr after intravenous administration, injected dose/gm; type: ADME, organism-based, Adipose tissue; settings: in vivo; summary of the method: as §2
Rattus norvegicus [36] = assay: Distribution in brain of rat, 15 min after intravenous administered, injected dose/gm; type: ADME, organism-based; settings: in vivo, 0.25 h; summary of the method: as §2
Rattus norvegicus [37] = assay: Distribution in rat muscle 15 min after intravenous administration, injected dose/gm; type: ADME, organism-based, Muscle tissue; settings: in vivo, 0.25 h; summary of the method: as §1
Rattus norvegicus [38] = assay: Distribution in rat intestine 5 min after intravenous administration, injected dose/gm; type: ADME, organism-based; settings: in vivo; summary of the method: as §2
Rattus norvegicus [39] = assay: Distribution in rat pancreas 4 hr after intravenous administration, injected dose/gm; type: ADME, organism-based; settings: in vivo; summary of the method: as §1
Rattus norvegicus [40] = assay: Distribution in rat intestine 30 min after intravenous administration, injected dose/gm; type: ADME, organism-based; settings: in vivo, 0.5 h; summary of the method: as §2
Rattus norvegicus [41] = assay: Distribution in rat heart 30 min after intravenous administration, injected dose/gm; type: ADME, organism-based; settings: in vivo, 0.5 h; summary of the method: as §2
Rattus norvegicus [42] = assay: Distribution in rat fat 1 hr after intravenous administration, injected dose/gm; type: ADME, organism-based, Adipose tissue; settings: in vivo; summary of the method: as §2
Rattus norvegicus [43] = assay: Distribution in rat intestine 1 hr after intravenous administration, injected dose/gm; type: ADME, organism-based; settings: in vivo; summary of the method: as §2
Rattus norvegicus [44] = assay: Distribution in rat intestine 2 hr after intravenous administration, injected dose/gm; type: ADME, organism-based; settings: in vivo; summary of the method: as §2
Rattus norvegicus [45] = assay: Distribution in rat muscle 1 hr after intravenous administration, injected dose/gm; type: ADME, organism-based, Muscle tissue; settings: in vivo; summary of the method: as §1
Rattus norvegicus [46] = assay: Distribution in rat muscle 8 hr after intravenous administration, injected dose/gm; type: ADME, organism-based, Muscle tissue; settings: in vivo; summary of the method: as §1
Rattus norvegicus [47] = assay: Distribution in rat pancreas 1 hr after intravenous administration, injected dose/gm; type: ADME, organism-based; settings: in vivo; summary of the method: as §1
Rattus norvegicus [48] = assay: Distribution in rat pancreas 2 hr after intravenous administration, injected dose/gm; type: ADME, organism-based; settings: in vivo; summary of the method: as §1
Rattus norvegicus [49] = assay: Distribution in rat uterus 30 min after intravenous administration, injected dose/gm; type: ADME, organism-based; settings: in vivo, 0.5 h; summary of the method: as §1
Rattus norvegicus [50] = assay: Distribution in rat spleen 2 hr after intravenous administration, injected dose/gm; type: ADME, organism-based; settings: in vivo; summary of the method: as §1

SMILES: O=C(CCCN1CCC(O)(c2ccc(Br)cc2)CC1)c1ccc(F)cc1 [BROMPERIDOL]
- Distribution (Rattus norvegicus [1]): 5.2%
- Distribution (Rattus norvegicus [2]): 3.16%
- Distribution (Rattus norvegicus [3]): 0.05%
- Distribution (Rattus norvegicus [4]): 1.37%
- Distribution (Rattus norvegicus [5]): 1.15%
- Distribution (Rattus norvegicus [6]): 0.05%
- Distribution (Rattus norvegicus [7]): 4.19%
- Distribution (Rattus norvegicus [8]): 4.69%
- Distribution (Rattus norvegicus [9]): 3.16%
- Distribution (Rattus norvegicus [10]): 0.15%
- Distribution (Rattus norvegicus [11]): 0.06%
- Distribution (Rattus norvegicus [12]): 0.12%
- Distribution (Rattus norvegicus [13]): 0.15%
- Distribution (Rattus norvegicus [14]): 5.8%
- Distribution (Rattus norvegicus [15]): 4.43%
- Distribution (Rattus norvegicus [16]): 1.76%
- Distribution (Rattus norvegicus [17]): 0.02%
- Distribution (Rattus norvegicus [18]): 3.02%
- Distribution (Rattus norvegicus [19]): 0.76%
- Distribution (Rattus norvegicus [20]): 1.92%
- Distribution (Rattus norvegicus [21]): 0.03%
- Distribution (Rattus norvegicus [22]): 0.18%
- Distribution (Rattus norvegicus [23]): 0.06%
- Distribution (Rattus norvegicus [24]): 0.18%
- Distribution (Rattus norvegicus [25]): 0.13%
- Distribution (Rattus norvegicus [26]): 2.1%
- Distribution (Rattus norvegicus [27]): 4.11%
- Distribution (Rattus norvegicus [28]): 1.59%
- Distribution (Rattus norvegicus [29]): 0.12%
- Distribution (Rattus norvegicus [30]): 1.91%
- Distribution (Rattus norvegicus [31]): 2.5%
- Distribution (Rattus norvegicus [32]): 5.01%
- Distribution (Rattus norvegicus [33]): 2.19%
- Distribution (Rattus norvegicus [34]): 1.24%
- Distribution (Rattus norvegicus [35]): 0.15%
- Distribution (Rattus norvegicus [36]): 3.04%
- Distribution (Rattus norvegicus [37]): 0.32%
- Distribution (Rattus norvegicus [38]): 0.39%
- Distribution (Rattus norvegicus [39]): 3.51%
- Distribution (Rattus norvegicus [40]): 0.83%
- Distribution (Rattus norvegicus [41]): 1.07%
- Distribution (Rattus norvegicus [42]): 0.22%
- Distribution (Rattus norvegicus [43]): 0.89%
- Distribution (Rattus norvegicus [44]): 0.82%
- Distribution (Rattus norvegicus [45]): 0.18%
- Distribution (Rattus norvegicus [46]): 0.1%
- Distribution (Rattus norvegicus [47]): 4.23%
- Distribution (Rattus norvegicus [48]): 3.76%
- Distribution (Rattus norvegicus [49]): 3%
- Distribution (Rattus norvegicus [50]): 2.69%
